ChEMBL document CHEMBL4334439, “Discovery, Optimization, and Target Identification of Novel Potent Broad-Spectrum Antiviral Inhibitors” (J Med Chem, 2019)

How the values were obtained:
[1] = Selectivity index, ratio of CC50 for human Huh7.5.1 cells to EC50 for EGFP-fused HCV JFH-1 harboring K78E/E2-G451R/NS3-M260K/NS5A-T462I mutant infected in human Huh7.5.1 cells; format: toxicity, cell-based; details: read-out: Ratio CC50/EC50
Hepatitis C virus [2] = assay: Antiviral activity against GFP-fused HCV JFH-1 harboring K78E/E2-G451R/NS3-M260K/NS5A-T462I mutant infected in human Huh7.5.1 cells assessed as reduction in viral infection at 10 uM preincubated for 2 hrs followed by viral infection and measured after 48 hrs by epifluorescence microscopic analysis relative to control; format: functional, Hepacivirus hominis; parameters: scale not given: the % may be the effect or the level left
Summary of the method: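 Primary screen at 10 μM. Huh7.5.1 cells were pretreated 2 h, then infected with GFP-HCV (MOI 1). GFP intensity was checked by fluorescence microscopy at 48 h. Hits needed over 50% fluorescence decay before dose-response retesting.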

[3] = Cytotoxicity against human Huh7.5.1 cells assessed as decrease in cell viability after 48 hrs by WST1 assay; format: cell-based
Summary of the method: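 Cells seeded at 1 × 10^4 per well and cultured overnight at 37 °C, then incubated 48 h with serially diluted compounds. Viability read with WST-1 reagent as absorbance at OD450/OD630.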

Hepatitis C virus [4] = assay: Antiviral activity against EGFP-fused HCV JFH-1 harboring K78E/E2-G451R/NS3-M260K/NS5A-T462I mutant infected in human Huh7.5.1 cells assessed as reduction in viral RNA level after 2 days by qRT-PCR analysis; format: functional, organism-based, Hepacivirus hominis; details: JFH-1, Huh-7.5.1, 48 h
Summary of the method: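 Huh7.5.1 cells at 1×10^4/well, grown overnight at 37 °C. HCVcc was mixed with serially diluted compound (top 30 or 6 μM), given alone or with the named drug, and added to the cells. Viral RNA was read by qRT-PCR after 2 days. EC50 is the concentration giving 50% RNA reduction.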

Hepatitis C virus [5] = assay: Antiviral activity against HCV JFH-1 harboring K78E/E2-G451R/NS3-M260K/NS5A-T462I mutant infected in human Huh7.5.1 cells after 2 days by renilla luciferase reporter gene assay; format: functional, organism-based, Hepacivirus hominis; details: JFH-1, Huh-7.5.1, 48 h
Summary of the method: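 Renilla luciferase reporter HCVcc (hRluc inserted in NS5A, aa 399/400) came from electroporated Huh7.5.1 supernatant. Virus plus serially diluted compound (top 30 or 6 μM) was added to Huh7.5.1 cells (1×10^4/well) and luminescence read. EC50 is 50% luminescence reduction.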

[6] = Inhibition of C-terminal 6-His tagged recombinant human DHODH N-terminal domain delta29 mutant expressed in Escherichia coli BL21(DE3) using dihydroorotate as substrate measured every 30 secs for 6 mins by DCIP dye based assay
Summary of the method: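 Enzyme purified by HisTrap then size exclusion. Reaction started with 500 μM dihydroorotate. DCIP decrease read at 600 nm. Inhibition = (1 − Vi/V0) × 100. IC50 from 8–9 concentrations in triplicate by sigmoidal fit.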

SMILES	selectivity ratio [1]	Activity (Hepatitis C virus [2]) [%]	CC50 at 48 h [3] [nM]	EC50 (Hepatitis C virus [4]) [nM]	EC50 (Hepatitis C virus [5]) [nM]	IC50 [6] [nM]
Cc1c(-c2ccc(Oc3ccc(SC(F)(F)F)cc3)c(F)c2)[nH]c2cccc(F)c2c1=O	> 27	>50	> 10000	360		
Cc1c(-c2ccc(Oc3ccc(N(C)C)cc3)c(F)c2)[nH]c2cccc(F)c2c1=O	> 10	>50	> 10000	1050		
Cc1c(-c2ccc(Cc3ccc(SC(F)(F)F)cc3)cc2)[nH]c2ccc(F)cc2c1=O	> 4	>50	> 10000	2480		
CN=S(=O)(c1ccc(Cc2ccc(-c3[nH]c4cccc(F)c4c(=O)c3C)cc2)cc1)C(F)(F)F (centres undefined)	> 2	>50	> 10000	5390		
Cc1c(-c2ccc(OCCCN3CCOCC3)cc2)[nH]c2cccc(F)c2c1=O	> 4	>50	> 100000	28100		
Cc1c(-c2ccc(Cc3ccc(OC(F)(F)F)cc3)cc2)[nH]c2cccc(F)c2c1=O	> 6	>50	> 10000	360 to 1560		
CCCN(CC)c1ccc(Oc2ccc(-c3[nH]c4cccc(F)c4c(=O)c3C)cc2F)cc1	> 151	>50	> 10000	66		
Cc1c(-c2ccc(Cc3ccc(OCC(F)(F)F)cc3)cc2)[nH]c2cccc(F)c2c1=O	> 6	>50	> 5000	840		
COc1ccc(Cc2ccc(-c3[nH]c4cccc(F)c4c(=O)c3C)cc2)cc1	> 5	>50	> 10000	2170		
Cc1c(-c2ccc(Cc3ccc(OC(F)F)cc3)cc2)[nH]c2cccc(F)c2c1=O	> 5	>50	> 5000	1010		
Cc1c(-c2ccc(Cc3ccc(SC(F)(F)F)cc3)cc2)[nH]c2cccc(F)c2c1=O	> 27	>50	> 10000	360 to 1560		
Cc1c(-c2ccc(Cc3ccc(SC(F)(F)F)cc3)cc2)[nH]c2c(F)cccc2c1=O	> 3	>50	> 5000	1850		
Cc1c(-c2ccc(Cc3ccc(S(F)(F)(F)(F)F)cc3)cc2)[nH]c2cccc(F)c2c1=O	> 7	>50	> 5000	730		
Cc1c(-c2ccc(Oc3ccc(N4CCNCC4)cc3)c(F)c2)[nH]c2cccc(F)c2c1=O	> 4	>50	> 10000	2570		
Cc1c(-c2ccc(Cc3ccc(S(=O)(=O)C(F)(F)F)cc3)cc2)[nH]c2cccc(F)c2c1=O	> 2	>50	> 2500	1760		
Cc1c(-c2ccc(Cc3ccc(C(C)(O)C(F)(F)F)cc3)cc2)[nH]c2cccc(F)c2c1=O (centres undefined)	> 23	>50	> 2500	110		
Cc1c(-c2ccc(Cc3ccc(N4CCCCC4)cc3)cc2)[nH]c2cccc(F)c2c1=O	> 5	>50	> 10000	1920		
Cc1c(-c2ccc(Cc3ccc(SC(F)(F)F)cc3)cc2)[nH]c2cc(F)ccc2c1=O	> 5	>50	> 5000	970		

SMILES	selectivity ratio [1]	Activity (Hepatitis C virus [2]) [%]	CC50 at 48 h [3] [nM]	EC50 (Hepatitis C virus [4]) [nM]	EC50 (Hepatitis C virus [5]) [nM]	IC50 [6] [nM]
Cc1c(-c2ccc(Oc3ccc(N4CCCC4)cc3)c(F)c2)[nH]c2cccc(F)c2c1=O	> 285	>50	> 10000	35		
CCN(C)c1ccc(Oc2ccc(-c3[nH]c4cccc(F)c4c(=O)c3C)cc2F)cc1	> 42	>50	> 10000	240		
Cc1c(-c2ccc(Cc3ccc(N4CCOCC4)cc3)cc2)[nH]c2cccc(F)c2c1=O	> 3	>50	> 10000	3650		
CC(C)OC(=O)[C@H](C)N[P@](=O)(OC[C@H]1O[C@@H](n2ccc(=O)[nH]c2=O)[C@](C)(F)[C@@H]1O)Oc1ccccc1 [SOFOSBUVIR]					170	
Cc1c(-c2ccc(Cc3ccc([S+]([O-])C(F)(F)F)cc3)cc2)[nH]c2cccc(F)c2c1=O (centres undefined)	> 7	>50	> 5000	760		
C#CCCC1(CCN(CC)c2ccc(Oc3ccc(-c4[nH]c5cccc(F)c5c(=O)c4C)cc3F)cc2)N=N1		>50		8		250
CCNc1ccc(Oc2ccc(-c3[nH]c4cccc(F)c4c(=O)c3C)cc2F)cc1	> 58	>50	> 10000	170		
C#CCCC1(CCN(CC)c2ccc(Oc3ccc(-c4nc5cccc(F)c5c(OC)c4C)cc3F)cc2)N=N1		>50		> 5000		1030
Cc1c(-c2ccc(Cc3ccc(C(C)(C)C)cc3)cc2)[nH]c2cccc(F)c2c1=O	> 17	>50	> 5000	290		
Cc1c(-c2ccc(Oc3ccc(N4CCCCC4)cc3)c(F)c2)[nH]c2cccc(F)c2c1=O	> 100	>50	> 10000	100		
Cc1c(-c2ccc(-c3ccc(SC(F)(F)F)cc3)cc2)[nH]c2cccc(F)c2c1=O	> 4	>50	> 10000	2330		
Cc1c(-c2ccc(OCCN3CCCCC3)cc2)[nH]c2cccc(F)c2c1=O	> 6	>50	> 100000	16600		
Cc1c(-c2ccc(CNC(=O)c3ccc(SC(F)(F)F)cc3)cc2)[nH]c2cccc(F)c2c1=O	> 5	>50	> 50000	11000		
CCN(CC)CCOc1ccc(-c2[nH]c3cccc(F)c3c(=O)c2C)cc1	> 4	>50	> 100000	25600		
Cc1c(-c2ccc(Cc3ccc(C(O)C(F)(F)F)cc3)cc2)[nH]c2cccc(F)c2c1=O (centres undefined)	> 3	>50	> 10000	3490		
Cc1c(-c2ccc(Cc3ccc(S(=N)(=O)C(F)(F)F)cc3)cc2)[nH]c2cccc(F)c2c1=O (centres undefined)	> 7	>50	> 10000	1420		
Cc1c(-c2ccc(Cc3ccc(Cl)cc3)cc2)[nH]c2cccc(F)c2c1=O	> 2	>50	> 10000	4400		
Cc1c(-c2ccc(COc3ccc(SC(F)(F)F)cc3)cc2)[nH]c2cccc(F)c2c1=O	> 6	>50	> 10000	1590		
